Shown are actives, neighbours in structure and some others; about 10% of the full set was active somewhere.
Diaph act CS = activates diaphorase or chemically reduces, flagging diaphorase assay artifacts; Diaphorase/resazurin coupled assay, resorufin fluorescence, 16 min; hits give high values; 1 = vehicle wells, 0 = NADH-free wells; activation factor at 20 µM; 0.005% of 190,000 active;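 active = diaphorase activity raised at least twofold by the compound at 20 µM; inactive = activation factor below 2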
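Test system: Clostridium kluyveri diaphorase, purified enzyme. Buffer or medium: 50 mM HEPES pH 7.4 buffer plus MgCl2 and Tween 20. Also added: 0.114 mM NADH and 0.1 mM resazurin, final amounts. Dosing: compound 20 µM once, DMSO 1%. Schedule: 16 min enzyme reaction, ambient temperature. Detection: fluorescence of resorufin, 544 nm excitation, 590 nm emission.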
PMI act hi M6P = PMI (human) activation, high substrate; P34949; coupled PMI enzyme assay, resazurin fluorescence, 20 min; hits give high values; 1 = untreated enzyme, 0 = substrate-free blank; activation factor at 20 µM; 0.34% of 190,000 active;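 active = activation factor of 2 or more at 20 µM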
Target sequence (P34949 whole entry, looked up): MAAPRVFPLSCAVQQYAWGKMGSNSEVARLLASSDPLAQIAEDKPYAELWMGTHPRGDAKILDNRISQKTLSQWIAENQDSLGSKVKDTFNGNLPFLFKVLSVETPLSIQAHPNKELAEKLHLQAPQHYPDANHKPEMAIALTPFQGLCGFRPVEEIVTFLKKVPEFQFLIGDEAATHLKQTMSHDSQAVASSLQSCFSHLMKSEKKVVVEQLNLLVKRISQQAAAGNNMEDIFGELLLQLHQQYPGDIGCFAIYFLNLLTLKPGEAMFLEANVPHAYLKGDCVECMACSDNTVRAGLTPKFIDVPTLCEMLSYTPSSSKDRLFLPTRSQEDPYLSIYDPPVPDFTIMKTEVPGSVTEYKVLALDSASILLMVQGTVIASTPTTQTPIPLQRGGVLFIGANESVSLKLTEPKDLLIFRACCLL
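Material: human phosphomannose isomerase with PGI, G6PDH, diaphorase coupling enzymes; amount: PMI at 15 ng/mL final; also added: Mannose-6-phosphate 1.0 mM (near-saturating) plus 0.22 mM NADP+; incubation: enzyme reaction with compound 20 min at room temperature; signal: resorufin fluorescence (Ex 544/Em 590 nm) from resazurin via diaphorase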
PMI activator = phosphomannose isomerase (human) activation; P34949; purified human PMI, coupled resazurin fluorescence, 20 min; hits give high values; 1 = vehicle control, 0 substrate-free wells; activation factor at 20 µM; 0.005% of 190,000 active;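 active = activation factor of 2 or more at 20 µM, relative to plate controls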
Lmaj promast = inhibitors of Leishmania major promastigote growth; 9% of 200,000 active; AID 1063; inhibition, % at 10 µM; Leishmania major promastigotes, resazurin fluorescence viability; in the data active = inhibition above about 50%;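 note: promastigotes grown with compound for 44 hours at 28 °C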
WT yeast gro inh = growth inhibition of WT yeast, mitochondrial fusion screen | mitochondrial fusion phenotypic screen, WT strain | inhibition, % at 10 µM | 2.1% of 190,000 active; in the data active = inhibition above about 58%; tested in S. cerevisiae
Large screens that a line does not name were inactive.

CCCCCCCSc1cc(OC)c(CCN(C)C)cc1OC	Lmaj promast 100.4
CCC(C)NC(=O)CN1C(=O)CN=C(c2ccccc2)c2ccccc21 (stereo not given)	none
Nc1c2c(nc3sc4c(c13)CCCC4)CCCC2	Lmaj promast 92.1
CSCCC(N=Cc1c(O)n(-c2ccc(Cl)cc2)c(=O)[nH]c1=O)C(=O)OC(C)(C)C (stereo not given)	none
Cc1nn(Cc2ccccc2Cl)c(Cl)c1C(=O)OCC(=O)NCc1ccco1	none
COc1ccc(NP(=O)(Oc2ccc(Cl)cc2)Oc2ccc(Cl)cc2)cc1OC	WT yeast gro inh 65
O=C(C1CCN(S(=O)(=O)c2ccccc2)CC1)N1CCC2(CC1)OCCO2	none
CCn1ccnc1CN1CCCC(C(=O)c2ccc(OC)cc2OC)C1 (stereo not given)	none
COc1cccc(C(=O)C2CCCN(Cc3ccccn3)C2)c1 (stereo not given)	none
COc1ccc(Cl)cc1C(=O)C1CCCN(Cc2cnc(C)s2)C1 (stereo not given)	Lmaj promast 78
Clc1ccccc1CNC1CN2CCC1CC2 (stereo not given)	none
Cc1ccc(CN2C(=O)CN=C(c3ccccc3)c3ccccc32)cc1	Lmaj promast 57.0
Cc1ccc(S(=O)(=O)N(C)C/N=C(\N)N[N+](=O)[O-])cc1	none
COc1ccc(C2SCC(=O)Nc3c2c(C)nn3C2CCOC(C)(C)C2)cc1OC (stereo not given)	none
Cc1ccsc1C(=O)C1CCCN(Cc2cc(C(C)C)n[nH]2)C1 (stereo not given)	none
O=C(Oc1c(Cl)cc(Cl)c2ccccc12)N1CCCCC1	WT yeast gro inh 73
CCN(CC)CCCOC(=O)C(OC)(c1ccccc1)c1ccccc1	Lmaj promast 100
O=c1c2ccccc2nc(N2CCCC2)n1-c1ccccc1	none
CN1C(=O)C(=Cc2ccc(OCCN(C)c3ccccn3)cc2)C(=O)N(C)C1=O	none
Nc1c2c(nc3sc4c(c13)CCCC4)CCCCC2	Lmaj promast 77.0
O=C(COc1ccc(Cl)cc1Cl)N1CCN(C/C=C/c2ccccc2)CC1	Lmaj promast 89
COc1cc(NC(=O)CN2C3CCC2CC(O)(c2cccnc2)C3)cc(OC)c1 (stereo not given)	Lmaj promast 93.3
CSc1ccc(C(=O)C2CCCN(Cc3cc4ccccc4[nH]3)C2)cc1 (stereo not given)	Lmaj promast 87.7, WT yeast gro inh 66.2
CC(C)n1nnnc1CN1CCN(C)CC1	none
Cc1nn(CC(C)C)c(Cl)c1C(=O)O	none
Cc1ccc(OCC(=O)N2CCN(Cc3cccnc3)CC2)cc1	none
CCc1ccc(N2C(=O)NC(=O)C(Cc3ccc(OC)cc3OC)C2=O)cc1 (stereo not given)	none
C/C(=N\N1CCN(C)CC1)c1c(O)[nH]c(=O)[nH]c1=O	none
Cc1ccc2c(c1)CC1(CN2C)C(=O)NC(=O)N(CCC2=CCCCC2)C1=O (stereo not given)	PMI act hi M6P 2.1
CC(C)c1cccc(C(C)C)c1OCCn1ccnc1	Lmaj promast 94
CCOP(=O)(OCC)C1(O)C(=O)Nc2ccc(Br)cc21 (stereo not given)	none
CCN1C(=O)/C(=C/c2ccc3c(c2)CCN3CCCCl)C(=O)NC1=S	Lmaj promast 100.0
CCN1CCN(c2cn[nH]c(=O)c2Cl)CC1	none
N=c1sccn1Cc1ccc(Cl)cc1Cl	Lmaj promast 66
CCOC(=O)c1c(C)n(CC(O)CN2CCOCC2)c2cc(Br)c(OC)cc12 (stereo not given)	none
Cc1cc(/C=C2\C(=O)NC(=O)N(c3ccc(Cl)cc3)C2=O)c(C)n1-c1sc2c(c1C#N)CCCC2	none
C=CCN1C(=O)/C(=C/c2ccc3c(c2)CCCN3CCC)C(=O)NC1=S	Lmaj promast 91.4
CCOC(C(=O)OCC(O)CN(CC)CC)(c1ccccc1)c1ccccc1 (stereo not given)	Lmaj promast 100
O=C(Nc1ccc(F)cc1)N1CC2CC(C1)c1cccc(=O)n1C2 (stereo not given)	WT yeast gro inh 72.9
CCC1(c2ccccc2)C(=O)N(COC)C(=O)N(COC)C1=O	none
Cc1ccc(S(=O)(=O)N(C)CCCC(=O)N2CCN(c3ccccn3)CC2)cc1	Lmaj promast 89.6
COC1=CCC2([N+](=O)[O-])CN(C)CC1([N+](=O)[O-])C2 (stereo not given)	none
CN1CCN(C(=O)COc2ccc(S(=O)(=O)NCc3ccccc3)cc2Cl)CC1	none
CCCCC/C=C\C/C=C\C/C=C\C/C=C\CCCC(=O)Nc1ccc(O)cc1	WT yeast gro inh 75.7 (no result: Lmaj promast)
COc1ccc(C(=O)Oc2cccc3cccnc23)cc1S(=O)(=O)N1CCOCC1	Lmaj promast 98
COc1ccc(F)cc1C(=O)C1CCCN(Cc2cnc(C)s2)C1 (stereo not given)	none
CN1CCN(Cc2ccc(Br)s2)CC1	Lmaj promast 70
CC1CC(C)CN(CC(=O)c2ccc(OC(F)F)cc2)C1 (stereo not given)	none
CCn1c(O)c(C(c2ccccn2)c2c(O)n(CC)c(=S)[nH]c2=O)c(=O)[nH]c1=S	WT yeast gro inh 97
N[C@@H](Cc1c[nH]c2ccccc12)c1nnc(SCc2ccccc2F)o1	none
Cc1ncc(CN2CCCC(C(=O)c3cccc(OC(C)C)c3)C2)s1 (stereo not given)	Lmaj promast 89
C/C(=C\c1ccc(N(C)C)cc1)[N+](=O)[O-]	Lmaj promast 100
CCn1nc(-c2ccccc2)nc2c(=O)n(C)c(=O)nc1-2	none
c1ccc(C2CC3CC(c4ccco4)N2O3)cc1 (stereo not given)	none
CN1c2ccc([N+](=O)[O-])cc2CC2(C(=O)NC(=O)N(c3ccc(Br)cc3)C2=O)C1c1ccccc1 (stereo not given)	Lmaj promast 75
CCCCOc1ccc(CN2CCN(CCO)CC2)cc1	Lmaj promast 89
O=C1NC(=S)N(C2CC2)C(=O)/C1=C/c1ccc2c(c1)CCN2CCCCl	Lmaj promast 73.8
Cc1cc(C)c(S(=O)(=O)NCC2CCC(C(=O)N3CCC4(CC3)OCCO4)CC2)c(C)c1 (stereo not given)	none
Cc1ccc2c(c1)CC1(CN2C)C(=O)NC(=O)N(C(C)C)C1=O (stereo not given)	PMI act hi M6P 2.1
COc1ccc(CNC(C)Cc2cccs2)cc1 (stereo not given)	Lmaj promast 76.8
Clc1ccc(OCC#CCN2CCCCCC2)cc1	Lmaj promast 85
CN1C(=O)C(=Cc2ccccc2Oc2ccc(Cl)cc2)C(=O)N(C)C1=O	Lmaj promast 62
CN1/C(=C\C=C2C(=O)NC(=O)NC2=O)C(C)(C)c2ccccc21	none
CCc1ccc(N2C(=O)NC(=O)/C(=C\c3cccn3CCOc3ccc(C(C)C)cc3)C2=O)cc1	Lmaj promast 95
CSc1ccc(C(=O)C2CCCN(Cc3cccnc3)C2)cc1 (stereo not given)	Lmaj promast 85.1
OC12Oc3ccccc3C=C1N1CCC2CC1 (stereo not given)	none
COc1ccc(CCNCc2sccc2C)cc1OC	none

Screening results deposited in PubChem BioAssay by several laboratories.
